Screens (PubChem BioAssay)
A selection: hits, their analogues and other compounds. The true share with any hit is near 3%.
Hep lipid drop = inhibitors of hepatocyte lipid droplet formation, primary screen, imaging, high-throughput imaging, BODIPY stain | AID 1656, 2009 | actives 0.4% (n = 240,000) | inhibition, % at 6.5 µM | AML12 mouse hepatocytes, oleate lipid droplets;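 active = lipid droplet intensity inhibited by at least 50%, with more than 500 cells counted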
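System: AML12 hepatocytes (mouse). Probe or stimulus: oleic acid at 100 µM to induce lipid droplet formation. Times: overnight treatment with compound plus oleate. Detection: Image-based BODIPY and DAPI two-channel analysis. Evaluation: percent inhibition of filter-corrected integrated lipid droplet intensity per well.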
GRIN3A LBD mod = binders of NR3A ligand-binding domain, primary screen, biophysical, differential scanning fluorimetry, uHTS; Glutamate receptor ionotropic, NMDA 3A (GRIN3A) ligand-binding domain; NR3A LBD differential scanning fluorimetry, Tm shift; 0% = protein alone, 100% = glycine-bound protein; Tm shift relative to glycine control, % at 25 µM; actives 2.5% (n = 340,000); AID 1259313, 2017;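 active = melting temperature shift of at least 10% of the positive control shift, at one fixed dose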
NPR2 activator = human GC-B receptor activators, primary screen, HEK293 GC-B cells, cGMP TR-FRET, EC30 CNP; Atrial natriuretic peptide receptor 2 (Homo sapiens), P20594; activation, % at 10 µM; AID 1920062, 2024; actives 0.11% (n = 370,000); 0% at EC30 CNP, 100% saturating CNP;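 active = activation at 10 µM reaching about 35% in either raw or pattern-adjusted values, limit read from the data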
GC-A act = GC-A stimulated cGMP production enhancers – HEK293 GC-A cells, cGMP TR-FRET, EC30 ANP, primary screen; Atrial natriuretic peptide receptor 1 (Homo sapiens), P16066; activation, % at 10 µM; 0% at EC30 ANP, 100% saturating ANP; actives 0.14% (n = 370,000); in the data active = activation above about 40%
aDG glyco act = activators of alpha-DG glycosylation, primary screen, uHTS, Pro5-aDG cells, AlphaScreen. alpha-DG glycosylation AlphaScreen (IIH6); 0% Pro5, 100% B10-LARGE cell signal. activation, % at 10 µM. AID 624168, 2012. actives 0.22% (n = 360,000);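 active = activation of at least 8% versus controls, or a plate z-score of at least 8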;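 also: Pro5 are CHO cells carrying HIG-tagged alpha-DG that lacks glycosylation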
GASC-1 inh = inhibitors of GASC-1 histone demethylase, primary screen, biochemical, fluorescence, DELFIA europium; actives 0.069% (n = 330,000); AID 2099, 2009; GST-JMJD2C(1-420) H3K9me3 demethylation; Lysine-specific demethylase 4C (Homo sapiens), Q9H3R0; inhibition, % at 2.35 µM;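 active = more than half of a compound's replicate wells show inhibition beyond 50%, single wells judged on their own value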;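 also: signal counts dimethyl H3K9 product captured on neutravidin plate; 0% = median of DMSO wells and 100% = 0.3 times that DMSO median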
Hep lipid conf = hepatocyte lipid droplet accumulation inhibitors, confirmation, imaging, AML12 mouse hepatocytes, single concentration, high-content; shares compounds with Hep lipid drop; BODIPY lipid droplet imaging; droplets induced with 100 µM oleic acid; inhibition, % at 5.2 µM; actives 65% (n = 870); AID 463183, 2010;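 active = inhibition of lipid droplet metric at least 50%, with more than 300 cells in each of four replicates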;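 also: plate controls were DMSO with oleic acid for no effect and 5 µM Triacsin-C for full effect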
AML12 tox img = AML12 hepatocyte cytotoxicity, counter-screen for hepatic lipid droplet formation project, imaging, DAPI nuclear morphology imaging; AML12 mouse hepatocytes; hits give high values; cells fed 100 µM oleate overnight; actives 3% (n = 870); z-score at 5 µM; shares compounds with Hep lipid drop; in the data active = z-score above about 6.3;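 also: compound exposure lasted overnight at 37 °C before fixation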
AML12 tox conf = AML12 hepatocyte cytotoxicity, confirmation, cytotoxicity control for hepatic lipid droplet formation project, cell-based, single concentration | AID 463219, 2010 | shares compounds with Hep lipid drop | AML12 mouse hepatocyte viability, ATP luminescence; cells loaded with 100 µM oleic acid | 530 tested, under 10 active | cytotoxicity, % at 50 µM;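 active = cytotoxicity above 50% in each of four replicates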;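 also: compound exposure lasted overnight at 37 °C before the ATP read; 0% = DMSO-treated cells and 100% = wells with no cells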
The depositor's hits bear a star; . = not tested or not shown.

SMILES	Hep lipid drop	GRIN3A LBD mod	NPR2 activator	GC-A act	aDG glyco act	GASC-1 inh	Hep lipid conf	AML12 tox img	others
CCOC(=O)N[C@@H](Cc1cccnc1)C(=O)N1CCC[C@H]1C(=O)NCCc1ccccc1Cl	.	.	1	1	.	.	.	.
CCCC(=O)Nc1c2c(nc3ccccc13)N(c1ccccc1)CC2	52*	0	.	.	0	-1	44	0.44
CCCCOc1ccc(C(C)NC(=O)CCS(=O)(=O)Cc2ccc(C)cc2)cc1 (stereo unspecified)	52*	0	5	0	0	3	103*	-0.15
Cc1ccc2c(Cl)cc(Cl)c(OCC(=O)Nc3cccc(S(=O)(=O)N(C)C)c3)c2n1	8	-26	7	3	0	3	.	.
O=C(CCNC(=O)C1CCN(S(=O)(=O)c2ccccc2)CC1)NCc1ccc(Cl)cc1Cl	56*	-1	-1	1	0	4	75*	-0.4	AML12 tox conf=12
CC(C)(C)NC(=O)CSc1nc2ccc(Nc3nc(N4CCOCC4)nc(N4CCOCC4)n3)cc2s1	53*	-7	8	4	0	6	89*	0.59	AML12 tox conf=-2
CCCC(=O)OC12CCCN(C1)/C(=C/c1cccc(OC)c1)C2 (stereo unspecified)	.	.	4	-2	.	.	.	.
CCC1(c2ccccc2)NC(=O)N(CC(=O)N(C)Cc2c(F)cccc2Cl)C1=O (stereo unspecified)	81*	1	2	-1	0	1	99*	0.2	AML12 tox conf=14
CC(C)C[C@H]1COc2cc(N3CCCC3)ccc2S(=O)(=O)N1C	.	.	-4	2	.	.	.	.
CCOc1ccc(CC(=O)Nc2ccc(NC(=O)c3ccco3)cc2)cc1OCC	57*	-15	-1	2	0	8	98*	-0.086	AML12 tox conf=9
COc1cc(NC(=O)c2ccco2)c(OC)cc1NC(=O)CCC(=O)Nc1cc(C)cc(C)c1	97*	0	1	8	0	-3	107*	-0.15	AML12 tox conf=56*
O=C1NN(c2ccc(Cl)c(Cl)c2)C(=O)/C1=C/c1cccc(OC(=O)c2cccs2)c1	-7	.	.	.	.	.	.	.
Nc1[nH]c(C(=O)c2ccccc2)c(-c2ccc(Cl)cc2)c1C(=O)c1c[nH]c2ccccc12	.	.	-7	-7	.	.	.	.
O=C(Nc1ccc(Br)cc1)c1cccc(OC(=S)N2CCOCC2)c1	54*	-10	-1	0	2	-9	89*	0.81	AML12 tox conf=20
N#CC(c1ccc(Cl)cc1)c1ccc2c(C(F)(F)F)cc(C(F)(F)F)nc2n1 (stereo unspecified)	59*	-1	8	1	-1	-3	-68	6.2*
CCOC(=O)CSc1c(-c2cccs2)[nH]c2ccccc12	83*	2	-2	5	0	-9	95*	-0.71	AML12 tox conf=4
COc1c(Cl)cc(Cl)cc1C(=O)Nc1ccc(C(=O)O)cc1	16	1	-1	-1	0	-4	.	.
CCc1nn2c(N3CCOCC3)cc(C)nc2c1-c1ccc(F)cc1	88*	2	-17	-3	0	31	110*	0.76	AML12 tox conf=2
CCCCN(C=O)c1c(CC)nc2ccc(C(=O)N(C)Cc3ccccc3)cn12	.	.	2	-4	0	.	.	.
COc1cc2ncnc(NCc3ccc(Cl)cc3)c2cc1OC	51*	-5	7	13	0	20	70*	13*
Cc1ccc(-c2ccc(C3C(C#N)=C(N)Oc4n[nH]c(C)c43)o2)cc1 (stereo unspecified)	.	-3	2	23	1	-18	.	.
CCOc1ccccc1Nc1nnc(SC(C)C(=O)Nc2nc(-c3ccccc3)cs2)s1 (stereo unspecified)	75*	3	0	5	0	-4	105*	-0.2	AML12 tox conf=7
COc1ccc(NC(=O)CSc2nc3ccccc3nc2N2CCCC2)cc1Cl	64*	4	-5	-4	0	2	96*	-0.14	AML12 tox conf=5
COc1ccc(NC(=O)C2(C)CCN2C(=O)Cc2ccc(Cl)cc2Cl)cc1OC (stereo unspecified)	.	.	-2	11	0	.	.	.
CCN(CC)c1ccc(NC(=O)CN2CCN(S(=O)(=O)c3cc(Cl)ccc3OC)CC2)cc1	60*	-7	-1	0	2	4	63*	0.61	AML12 tox conf=12
SMILES	Hep lipid drop	GRIN3A LBD mod	NPR2 activator	GC-A act	aDG glyco act	GASC-1 inh	Hep lipid conf	AML12 tox img	others
O=C(NNC(=S)NC(=O)c1ccccc1[N+](=O)[O-])c1ccccc1O	6	-4	1	0	0	-28	.	.
CN(Cc1ccccc1)S(=O)(=O)c1cccc(C(=O)OCc2cccc([N+](=O)[O-])c2)c1	.	.	2	0	.	.	.	.
O=C(O)C1OC(Oc2c(-c3ccc(O)c(O)c3)oc3cc(O)cc(O)c3c2=O)C(O)C(O)C1O (stereo unspecified)	-20	-4	.	.	.	-74	.	.
CCCCc1ccc(NC(=S)Nc2cccnc2)cc1	-26	-26	0	2	1	-8	.	.
O=C(NCCN1CCC(Cc2ccccc2)CC1)C1CCCN(S(=O)(=O)c2ccccc2)C1 (stereo unspecified)	.	.	-2	-2	.	.	.	.
CCn1c(SCC(=O)Nc2cccc(NC(C)=O)c2)nc2c([nH]c3ccccc32)c1=O	-1	-7	-1	1	0	1	.	.
CCc1cccc(C)c1NC(=O)CCCSc1nc2ccccc2s1	10	-1	8	2	0	5	.	.
CSc1nn(CCC#N)c(=O)[nH]c1=O	.	.	7	-2	.	.	.	.
CO[C@H]1CN(C)C(=O)c2cc(NC(=O)c3ccccc3)ccc2OC[C@H](C)NC[C@@H]1C	.	.	1	-1	0	.	.	.
